Screening data deposited in PubChem BioAssay by Sanford-Burnham Center for Chemical Genomics.
bIAP activator = increases bovine intestinal alkaline phosphatase activity; purified bovine IAP, CDP-star luminescence, 30 min; hits give high values; fold of DMSO-control signal, blank-subtracted; activation factor at 20 µM; hit rate 0.17% among 200,000; AID 1016;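 active means activation factor of 2 or more at 20 µM, a signal rise over negative controls twice the positive control's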
bIAP inhibitor = intestinal alkaline phosphatase (bovine) inhibition; 190,000 tested, under 10 active; AID 1019; purified bovine IAP, CDP-star luminescence, 30 min; inhibition, % at 20 µM;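 active means over 50% inhibition of intestinal alkaline phosphatase at 20 µM in the single-dose screen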
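System: Purified bovine intestinal alkaline phosphatase (IAP) enzyme | Input: IAP diluted 1/65,000,000 in the well | Also added: CDP-star chemiluminescent phosphatase substrate, 30 µM final | Dosing: 20 µM single dose | Times: Enzyme reaction for 30 min at room temperature | Detection: Luminescence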
hIAP inh = blocks human intestinal alkaline phosphatase; purified IAP, CDP-Star luminescence, 30 min; inhibition, % at 10 µM; hit rate 0.12% among 330,000;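 active means inhibition reaching a set limit with compound at 10 µM in the primary screen, cut at about 35% in these data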
Target sequence (P09923 whole entry, looked up): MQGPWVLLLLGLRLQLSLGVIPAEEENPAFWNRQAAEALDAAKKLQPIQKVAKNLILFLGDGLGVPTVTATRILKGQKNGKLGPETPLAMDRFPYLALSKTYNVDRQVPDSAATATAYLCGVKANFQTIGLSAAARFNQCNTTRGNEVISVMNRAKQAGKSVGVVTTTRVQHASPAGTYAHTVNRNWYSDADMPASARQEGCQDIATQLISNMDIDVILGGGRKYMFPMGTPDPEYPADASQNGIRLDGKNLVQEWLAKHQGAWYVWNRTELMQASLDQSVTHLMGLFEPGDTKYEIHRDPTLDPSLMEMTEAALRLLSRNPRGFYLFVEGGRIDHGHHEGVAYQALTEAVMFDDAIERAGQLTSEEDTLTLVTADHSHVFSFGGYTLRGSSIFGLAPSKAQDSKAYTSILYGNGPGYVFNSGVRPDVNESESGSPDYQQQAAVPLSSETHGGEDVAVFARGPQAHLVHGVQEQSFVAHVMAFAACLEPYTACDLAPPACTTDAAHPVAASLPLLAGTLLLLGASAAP
hIAP activ = increases human intestinal alkaline phosphatase activity; activation factor at 10 µM; purified human IAP, CDP-Star luminescence, 30 min; hits give high values; 1 = vehicle-only enzyme, 0 = enzyme-free background; hit rate 0.16% among 330,000; P09923;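 active means activation factor of the enzyme at least 2-fold when tested at 20 µM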
mIAP act = mouse IAP activation | muIAP, CDP-Star luminescence, 30 min; hits give high values; 1 = vehicle-only enzyme signal, 0 = enzyme-free wells | activation factor at 10 µM | hit rate 0.24% among 330,000 | AID 2805;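 active means activation factor of at least 2 at 20 µM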
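Assay system: mouse IAP enzyme; Reagent: CDP-Star chemiluminescent phosphatase substrate; Compound: DMSO-dissolved test compounds; Incubation: 30 min, room temperature; Technique: luminescence from enzymatic CDP-Star hydrolysis; Controls: DMSO-only wells and no-enzyme negative control.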
mIAP inh = blocks mouse intestinal alkaline phosphatase | purified mouse IAP, CDP-Star luminescence, 30 min | inhibition, % at 10 µM | hit rate 0.2% among 330,000 | AID 2806;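 active means inhibition of at least 40% at 10 µM in the primary screen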
mIAP inh conf = mouse IAP inhibition confirmation | shares compounds with mIAP inh | purified mouse IAP, CDP-Star luminescence, 30 min | inhibition, % at 10 µM | hit rate 4.7% among 11,000;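 active means inhibition of at least 40% at 10 µM in either of the two replicates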
Each line names hits and unclear results; the compound was inactive in the other large screens (follow-up assays come after a bar, where shown). Sampled rows, rich in hits. Any-hit rate of the full collection: about 0.79%.

Cc1ccc(C)c(S(=O)(=O)NC2CCSC2=O)c1 (stereo not given)	none (no result: bIAP activator, bIAP inhibitor)
COc1cc2ccccc2cc1C(=O)N1CC(C)CC(C)C1 (stereo not given)	none (no result: bIAP activator, bIAP inhibitor)
O=C(N/N=C/c1ccc([N+](=O)[O-])o1)c1ccccc1NS(=O)(=O)c1cccs1	mIAP inh 53 (no result: bIAP activator, bIAP inhibitor) | mIAP inh conf 62
S=c1[nH]nc(-c2ccco2)n1-c1ccccc1Cl	none
Cc1cc(-c2csc(NC(=O)c3ccc(=O)[nH]c3)n2)c(C)n1Cc1ccccc1	none
CCOC(=O)C1CCN(C(=O)CC2(CC(=O)O)CCCC2)CC1	none (no result: bIAP activator, bIAP inhibitor)
O=c1oc2cc([N+](=O)[O-])ccc2nc1/C=C(\O)c1cccc(Br)c1	none (no result: bIAP activator, bIAP inhibitor)
CN(c1ccccc1)S(=O)(=O)c1ccc(C(=O)NNC(=O)c2ccccc2F)cc1	none (no result: bIAP activator, bIAP inhibitor)
O=C(Cc1nnc(NC(=O)c2ccccc2)s1)N/N=C\c1ccc(O)c(O)c1	mIAP inh 73 (no result: bIAP activator, bIAP inhibitor) | mIAP inh conf 79
COc1ccc(C(=O)NCCN=C2NS(=O)(=O)c3ccccc32)cc1	none (no result: bIAP activator, bIAP inhibitor)
Cc1cc(-c2ccc(N=Nc3c(S(=O)(=O)O)cc4cc(S(=O)(=O)O)cc(N)c4c3O)c(C)c2)ccc1N=Nc1c(S(=O)(=O)O)cc2cc(S(=O)(=O)O)cc(N)c2c1O	mIAP inh 77 (no result: bIAP activator, bIAP inhibitor) | mIAP inh conf 83
O=C(Nc1ccc(Cl)c(Cl)c1)Nc1cc(C(=O)N2CCOCC2)ccc1N1CCCCC1	mIAP act 10.1 (no result: bIAP activator, bIAP inhibitor) | mIAP inh conf inactive
CCC(=O)Nc1sc2c(c1C#N)CCC2	none
O=C(NNC(=O)c1cc2cc(Br)ccc2oc1=O)c1ccc(O)cc1O	mIAP inh 77 | mIAP inh conf 82
COc1cccc(-c2csc(NC(=O)Nc3ccccc3)n2)c1	mIAP act 3.2 (no result: bIAP activator, bIAP inhibitor) | mIAP inh conf inactive
COC(C[C@H](O)CC(=O)[C@H](C)OCc1ccccc1)OC	none (no result: bIAP activator, bIAP inhibitor)
O=C(NCC1CCN(Cc2cccc(Cl)c2)CC1)Nc1ccccc1Cl	mIAP act 2.7 (no result: bIAP activator, bIAP inhibitor) | mIAP inh conf inactive
COc1ccc(S(=O)(=O)/N=C2/NC(=O)/C(=C\c3ccco3)S2)cc1	mIAP inh 58.4 | mIAP inh conf 64.3
O=C(Nc1ccccc1)NC1CC2CCC(C1)N2Cc1nnnn1Cc1ccc2c(c1)OCO2 (stereo not given)	mIAP act 2.49 | mIAP inh conf inactive
COC(=O)c1ccc(NS(=O)(=O)c2ccc3[nH]c(=O)oc3c2)cc1	mIAP inh 70 (no result: bIAP activator, bIAP inhibitor) | mIAP inh conf 74
COc1ccc(CCC(=O)NCCS(=O)(=O)N2CCN(c3ccccc3OC)CC2)cc1	none (no result: bIAP activator, bIAP inhibitor)
Cc1nonc1OCCNC(=O)C12CC3CC(CC(C3)C1)C2	none
CC(/C=N/n1c(-c2ccco2)n[nH]c1=S)=C\c1ccco1	mIAP inh 50 | mIAP inh conf 52
COc1cc(/C=C2\SC(=S)N(CCC(=O)N3CCN(C)CC3)C2=O)cc(OC)c1OC	none (no result: bIAP activator, bIAP inhibitor)
Fc1cccc2sc(Nc3nnc(-c4ccccc4)o3)nc12	none | mIAP inh conf 37
CC(NC(=O)c1ccc2c(c1)OCO2)C(c1cccs1)N1CCN(c2ccccc2)CC1 (stereo not given)	none (no result: bIAP activator, bIAP inhibitor)
C#CCOCCOCCOCCNc1nc(N2CCN(C(=O)CCCCCCCCCCNC(=O)Cn3cc(CCCCCN)nn3)CC2)nc(N2CCN(C(=O)CCCCCCCCCCNC(=O)[C@H]([C@@H](C)CC)n3cc(CCCCCN)nn3)CC2)n1	mIAP act 4.1 (no result: bIAP activator, bIAP inhibitor) | mIAP inh conf inactive
COc1cc(OC)c(NC(=O)CN(C)S(=O)(=O)c2ccc3[nH]c(=O)oc3c2)cc1Cl	mIAP inh 64 (no result: bIAP activator, bIAP inhibitor) | mIAP inh conf 86
CCc1nnc(NC(=O)CSc2sc3c(O)cc(=O)[nH]c3c2C#N)s1	mIAP inh 44 (no result: bIAP activator, bIAP inhibitor) | mIAP inh conf 65
CCCCNC(=O)Nc1ccc2c(c1)N(C)C(=O)c1ccccc1S2	mIAP act 2.7 (no result: bIAP activator, bIAP inhibitor) | mIAP inh conf inactive
COc1cccc(C(O)c2nc3ccccc3n2C(C)C)c1OC (stereo not given)	none (no result: bIAP activator, bIAP inhibitor)
Nc1nc(-c2ccco2)c(-c2ccco2)s1	mIAP inh 67 | mIAP inh conf 69
O=c1cc(-c2ccccc2)oc2cc(O)c(O)c(O)c12	none (no result: bIAP activator, bIAP inhibitor)
Cc1cc(C)cc(OCC(=O)Nc2ccccc2N2CCCCC2)c1	none
O=C(NCCCNc1ccnc2cc(Cl)ccc12)c1ccccc1F	none (no result: bIAP activator, bIAP inhibitor)
Cc1ccc(NC(=S)Nc2ccc(OC(F)F)c(Cl)c2)cc1Cl	none (no result: hIAP inh, hIAP activ, mIAP act, mIAP inh)
CC(C)(C)OC(=O)N1CCN(C(=O)c2[nH]cnc2C(=O)N[C@@H](Cc2ccccc2)C(=O)OCc2ccccc2)CC1	none (no result: bIAP activator, bIAP inhibitor)
COc1ccc(C[C@H]2CN3C(=NC[C@@H]3C(C)C)N2CCNC(=O)CCC2CCCCC2)cc1	none
CCOP(=O)(OCC)C(NC(=O)Nc1ccc(Cl)cc1)C(N)=O (stereo not given)	none
Cc1nc(C(=O)N(C)C)nn1-c1ccc([N+](=O)[O-])cc1	none
Cc1sc2nc(SCC(=O)Nc3cccc(S(N)(=O)=O)c3)[nH]c(=O)c2c1C	mIAP inh 51 (no result: bIAP activator, bIAP inhibitor) | mIAP inh conf 62
Cc1cccc(NC(=S)NC2CCSc3ccccc32)c1 (stereo not given)	mIAP act 4.29 (no result: bIAP activator, bIAP inhibitor) | mIAP inh conf inactive
Cc1ccc(S(=O)(=O)Nc2ccc3c(c2)CC(=O)N([C@H](C)CO)C[C@@H](C)[C@H](CN(C)S(=O)(=O)c2ccccc2)O3)cc1	none (no result: bIAP activator, bIAP inhibitor)
CC[C@@H]1C/C=C\Cc2ccccc2[C@H](C(=O)C[C@@H](O)CC(C)=O)OC1=O	none (no result: bIAP activator, bIAP inhibitor)
Cc1cccc(C(=O)NCCc2ccccc2)c1	none (no result: bIAP activator, bIAP inhibitor)
CCOC(=O)c1ccc(NC(=O)NCc2ccccc2)cc1	none
O=C1/C(=C/c2ccco2)SC(=S)N1CC1CCCO1 (stereo not given)	mIAP inh 48.0 (no result: bIAP activator, bIAP inhibitor) | mIAP inh conf 54.3
CCn1cc(C(=O)NCCCN(CC(C)C)CC(C)C)c(=O)c2cc(S(=O)(=O)N3CCOCC3)ccc21	none (no result: bIAP activator, bIAP inhibitor)
O=C(Nc1ccc(F)c(Cl)c1)C1CC(=O)n2c(nc3ccccc32)N1 (stereo not given)	mIAP act 2.8 | mIAP inh conf inactive
COc1ccc(C)cc1C1=CC(=O)C[C@H](c2ccc(F)cc2)C1	none (no result: bIAP activator, bIAP inhibitor)
Cc1ccc(N(CCC#N)C(=O)COC(=O)c2ccccn2)cc1	none (no result: bIAP activator, bIAP inhibitor)
CCn1c(C(O)c2cc(OC)c(OC)c(OC)c2)nc2ccccc21 (stereo not given)	none (no result: bIAP activator, bIAP inhibitor)
C=C(C)c1cccc(C(C)(C)NC(=O)NC(c2ccccc2)c2ccc(OC)cc2)c1 (stereo not given)	mIAP act 12 | mIAP inh conf inactive
O=C(NCc1ccco1)c1cc2c(s1)CSC2	mIAP inh 45.2 | mIAP inh conf 45.4
CCOC(=O)C1=C(C)N=c2s/c(=C/c3cccc([N+](=O)[O-])c3O)c(=O)n2C1c1ccc(OC)cc1OC (stereo not given)	mIAP inh 43 (no result: bIAP activator, bIAP inhibitor) | mIAP inh conf 44
CC(=O)c1ccc(-c2ccc(C(=O)NCC3CCCO3)o2)cc1 (stereo not given)	none (no result: bIAP activator, bIAP inhibitor)
C=C1c2cccc(O)c2C(=O)C2C(=O)[C@]3(O)C(=O)C(C(N)=O)C(=O)[C@@H](N(C)C)[C@@H]3[C@@H](O)[C@H]12 (stereo not given in full)	mIAP inh 48.8 (no result: bIAP activator, bIAP inhibitor) | mIAP inh conf 48.0
O=C(N/N=C/c1cccnc1)c1cc(O)c(O)c(O)c1	mIAP inh 42 (no result: bIAP activator, bIAP inhibitor) | mIAP inh conf 58
Cc1ccc(NC(=O)NCC2CCN(Cc3cccc(Cl)c3)CC2)c(Cl)c1	mIAP act 3.5 | mIAP inh conf inactive
